The text below walks through data of ChEMBL document CHEMBL1123811, “gem-Diphosphonate and gem-phosphonate-phosphate compounds with specific high density lipoprotein inducing activity” (1987).

Holding throughout (format): functional
Assay [1] has as its system Rattus norvegicus. Briefly: Activity to induce the elevation of HDL(High Density Lipoproteins)-Cholesterol in plasma lipids of male Wistar rats after the sc administration of 5 mg/kg/day. The conditions noted are these: route subcutaneous. An outline of the steps:
(§1)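 Wistar rats on a normal diet were dosed daily for 4 days at the dose and route given. On day 5, after an overnight fast, they were killed under ether and blood was taken by decapitation into EDTA. Plasma HDL cholesterol was measured after heparin-CaCl2 precipitation of VLDL/LDL and is expressed as % change versus a vehicle control group.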

The subject of assay [2] is Rattus norvegicus. Briefly: Activity to induce the elevation of alpha/beta cholesterol ratio in plasma lipids of male Wistar rats after the sc administration of 5 mg/kg/day. The conditions noted are these: route subcutaneous. An outline of the steps:
(§2)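 Rats (Wistar, normal diet) were treated daily for 4 days and fasted overnight, and EDTA plasma was taken on day 5. Total cholesterol was measured enzymatically, and β-lipoprotein cholesterol after heparin-CaCl2 precipitation. The α/β-cholesterol ratio is reported as % change from vehicle-treated controls.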

The subject of assay [3] is Rattus norvegicus. Briefly: Activity to induce the elevation of triglycerides in plasma lipids of male Wistar rats after the sc administration of 5 mg/kg/day. The conditions noted are these: route subcutaneous. An outline of the steps:
(§3)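 Daily dosing of normal-diet Wistar rats ran for 4 days, with sacrifice on day 5 after an overnight fast. Plasma was collected by decapitation into EDTA. Total triglycerides were measured enzymatically and expressed as % change relative to the vehicle control group.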

Assay [4] relates to Rattus norvegicus. Nature of the assay: Activity to induce the elevation of phospholipids in plasma lipids of male Wistar rats after the sc administration of 5 mg/kg/day. The conditions noted are these: route subcutaneous. An outline of the steps: (§4)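 Normal-diet Wistar rats were given the test agent once daily for 4 days and killed on day 5 after an overnight fast. Total plasma phospholipids (EDTA plasma) were measured chemically by the molybdate/vanadate reaction or enzymatically (phospholipid B test). Values are % of vehicle controls.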

For assay [5], the system named is Rattus norvegicus. Nature of the assay: Activity to induce the elevation of phospholipids of male Wistar rats after po administration of 100 mg/kg/day. An outline of the steps: as §4
The species entered for assay [6] is Rattus norvegicus. Briefly: Activity to induce the elevation of HDL(High Density Lipoproteins)-Cholesterol of male Wistar rats. Set-up: concentration or dose not given beside the values. An outline of the steps:
(§5)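 Wistar rats on normal diet; groups were vehicle control, an internal-standard diphosphonate, and test compounds. Dosed daily for 4 days; diphosphonates were dissolved in water or suspended in 1% (carboxymethyl)cellulose, 4 mL/kg. On day 5, after overnight fast, rats were killed under ether. EDTA plasma was assayed enzymatically for HDL-C after heparin-CaCl2 precipitation of VLDL/LDL, phospholipids, triglycerides and α/β-cholesterol ratio. Results are given as % of control.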

The species entered for assay [7] is Rattus norvegicus. Briefly: Activity to induce the elevation of phospholipids of male Wistar rats. Details: concentration or dose not given beside the values. An outline of the steps: as §5
Assay [8] concerns Rattus norvegicus. Briefly: Activity to induce the elevation of HDL(High Density Lipoproteins)-Cholesterol of male Wistar rats after po administration of 100 mg/kg/day. An outline of the steps: as §1
For assay [9], the species on record is Rattus norvegicus. Nature of the assay: Activity to induce the elevation of alpha/beta cholesterol ratio of male Wistar rats. Details: concentration or dose not given beside the values. An outline of the steps:
as §5

Assay [10] is filed under the species Rattus norvegicus. Briefly: Activity to induce the elevation of triglycerides of male Wistar rats. Set-up: concentration or dose not given beside the values. An outline of the steps:
as §5

The test system of assay [11] is Rattus norvegicus. Briefly: Activity to induce the elevation of triglycerides of male Wistar rats after po administration of 100 mg/kg/day. An outline of the steps:
as §3

The subject of assay [12] is Rattus norvegicus. Briefly: Activity to induce the elevation of alpha/beta cholesterol ratio of male Wistar rats after po administration of 100 mg/kg/day. An outline of the steps: as §2

In the case of `C[C@]12CC[C@@H]3c4ccc(O)cc4CC[C@H]3[C@@H]1CC[C@@H]2O` [ESTRADIOL], the Control in the assay with Rattus norvegicus [1] is recorded as -83%; with Rattus norvegicus [2], -47%; in the assay with Rattus norvegicus [3], -51%; in the assay with Rattus norvegicus [4], -77%.

As for `COP(=O)(OC)OC(c1ccc(Cl)cc1)P(=O)(OC)OC` (configuration not stated) [MIFOBATE], the Control with Rattus norvegicus [5] amounted to 17%; with Rattus norvegicus [8], 26%; with Rattus norvegicus [11] it was 0%; with Rattus norvegicus [12], 52%. For the same molecule, the “HDL-cholesterol change relative to control (%)” value in the assay filed under Rattus norvegicus [6] turned out to be 157%. Also, the “Plasma phospholipids, % change versus control” value in the assay listed under Rattus norvegicus [7] was found to be 26%. Also, the “Percent change in alpha/beta cholesterol ratio versus control” value in the assay filed under Rattus norvegicus [9] was determined as 180%. Also, the “Percent change in plasma triglycerides versus control” value in the assay listed under Rattus norvegicus [10] is 0%.
